Where only a bound is given, the exact number is not on record here.

Series [1] can be described thus: Half-life period determined in water at room temperature. The series is classed as ADME.
For series [2], the system named is HEp-2. Put plainly: Concentration that produces 50 % inhibition of cloning of H.Ep.-2 cells in suspension culture, over a 12-day period. The class given is functional, cell-based. Conditions: Homo sapiens, HEp-2, 288 h; read-out: I50. The method, boiled down:
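H.Ep.-2 cells tested by cloning over a 12-day period. I50 is the concentration giving 50% inhibition of colony formation relative to untreated control growth.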

The test system of series [3] is L1210. As to the kind of experiment: Concentration that produces 50 % inhibition of proliferation of L1210 cells in suspension culture in 48 h,. The series is classed as functional, cell-based. To be noted: Mus musculus, L1210, 48 h; read-out: I50. The gist of the method:
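L1210 cells grown in suspension culture for 48 h with compound. I50 is the concentration giving 50% inhibition of proliferation relative to control growth.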

For series [4], the system named is Mus musculus. As to the kind of experiment: Activity against P388 leukemia was determined in vivo. The percent increase in life span at a compound dose of 25 mg/kg. The series is classed as functional. The gist of the method: (§1)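 P388 leukemia in vivo; dosing given as a single injection on days 1-5. Read-out is the percent increase in life span relative to untreated controls.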

The nature of series [5]: Ratio of the cytotoxic concentrations (I50''s) against H.Ep.-2 and L1210 cells. The class given is functional.
Series [6] concerns Mus musculus. Put plainly: Activity against P388 leukemia was determined in vivo. The percent increase in life span at a compound dose of 100 mg/kg. The series is classed as functional. The method, boiled down: as §1
In series [7] the test system is Mus musculus. Put plainly: Activity against P388 leukemia was determined in vivo. The percent increase in life span at a compound dose of 12.5 mg/kg. The class given is functional. The method, boiled down: as §1
The test system of series [8] is Mus musculus. As to the kind of experiment: Activity against P388 leukemia was determined in vivo. The percent increase in life span at a compound dose of 50 mg/kg. The series is classed as functional. The method, boiled down:
as §1

Series [9] can be described thus: Ratio of the cytotoxic concentrations (I50's) against H.Ep.-2 and L1210 cells. The class given is functional.
Series [10] concerns Mus musculus. Put plainly: Activity against P388 leukemia was determined in vivo. The percent increase in life span at a compound dose of 200 mg/kg. The series is classed as functional. The method, boiled down: as §1

In series [1], `Cc1cn(C2CC(O)C(CCC(=O)CI)O2)c(=O)[nH]c1=O` (stereo not given) showed a half-life of 4 h. For the same compound, the IC50 in series [2] was 17 µM; in series [3], 20 µM. In series [4], this compound displayed an increase in life span (ILS) at 25 mg/kg of 16%. The Ratio in [5] amounted to 16.
Consider `Cc1cn(C2CC(O)C(C(=O)Nc3ccc(C(=O)CCl)cc3)O2)c(=O)[nH]c1=O` (stereo not given), for which the half-life in [1] was > 52 h. Further, the IC50 in series [2] was 30 µM; in series [3] it was 28 µM. The compound also yielded an ILS at 100 mg/kg in series [6] of 14%. In addition, the Ratio in series [5] amounted to 14.
Take `Cc1cn(C2CC(O)C(CCC(=O)CBr)O2)c(=O)[nH]c1=O` (stereo not given): in [1], the half-life is 1.8 h. The IC50 was 55 µM in series [2] and 110 µM in series [3]. The compound further displayed an ILS at 12.5 mg/kg in series [7] of 16%. The Ratio in series [5] was found to be 16.
For `Cc1cn(C2CC(O)C(CCC(=O)CCl)O2)c(=O)[nH]c1=O` (stereo not given), in series [1], the half-life was > 52 h. Moreover, the values for the IC50 in series [2] and in series [3] were 25 µM and 66 µM, respectively. The same compound came in with an ILS at 50 mg/kg in [8] of 10%. The Ratio in series [9] is on record as 10.
For `Cc1cn(C2CC(O)C(CNC(=O)c3ccc(C(=O)CBr)cc3)O2)c(=O)[nH]c1=O` (stereo not given), the half-life in series [1] is 1 h. The IC50 in [2] is > 40 µM; in series [3] it was > 70 µM. This compound also came in with an ILS at 50 mg/kg in series [8] of 15%. In addition, the Ratio in series [5] turned out to be 15.
`Cc1cn(C2CC(O)C(C(=O)Nc3ccc(C(=O)CBr)cc3)O2)c(=O)[nH]c1=O` (stereo not given) showed a half-life in series [1] of 4 h. Moreover, the figures for the IC50 in series [2] and in [3] were 12 µM and 6 µM, respectively. The ILS at 200 mg/kg in [10] turned out to be 38%. Further, the Ratio in series [5] came to 38.
Regarding `Cc1cn(C2CC(O)C(C(=O)Nc3ccc(C(=O)CI)cc3)O2)c(=O)[nH]c1=O` (stereo not given), the half-life in series [1] was 13 h. The IC50 in series [2] worked out at 29 µM; in [3], 8 µM. The compound further yielded an ILS at 25 mg/kg in series [4] of 5%. Further, the Ratio in [5] was 5.

As usually defined, the half-life is the time in which the quantity being followed falls by half. Read a high half-life as slow decline. The term ILS denotes how much longer treated animals lived than controls. High values mean much gain in survival, low ones little gain in survival.

(Values after ChEMBL document CHEMBL1122739, “Potential inhibitors of nucleotide biosynthesis. 2. Halomethyl ketone derivatives of pyrimidine nucleosides” (J Med Chem, 1984).)
